# This is one part of a sample in which hits are shown more often than they occur.
# Avidin fluor: green autofluorescence of compounds with avidin beads – biophysical, 488/530 nm, flow cytometry, artefact control, profiling panel; 220,000 tested, 0.38% active; compound fluorescence 488/530 nm; active compounds read high; fluorescence (KMESF) at 10 µM; AID 1775, 2009; in the data active means fluorescence above about 47
# GSH bead fluor: compound fluorescence on glutathione beads, profiling panel, artefact control, biophysical, 488/530 nm, flow cytometry. AID 1776, 2009. GSH beads flow cytometry, compound fluorescence 488/530 nm; active compounds read high. fluorescence (KMESF) at 10 µM. 190,000 tested, 0.25% active; in the data active means fluorescence above about 89;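 further: glutathione beads carrying GST-tagged Bcl family fusion proteins plus one bare bead set; values are compound well signal with DMSO vehicle wells as background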
# L major viab: Leishmania major promastigote growth inhibition, primary screen | inhibition, % at 10 µM | Leishmania major promastigotes, resazurin fluorescence viability | 200,000 tested, 9% active;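 further: promastigotes grown with compound for 44 hours at 28 °C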
# ABCB1 inh: ABCB1 efflux pump inhibitors, primary screen, cell-based, multiplex, flow cytometry, ABCG2 counter-screen; AID 1326, 2008; inhibition, % at 6.6 µM; 190,000 tested, 0.067% active; ATP-dependent translocase ABCB1 (Homo sapiens), P08183; CCRF-Adr cells, JC-1 efflux; in the data active means inhibition above about 40%;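 further: 0% = vehicle and 100% = reference inhibitor; higher value means more JC-1 retained so stronger ABCB1 efflux block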
# PKD1 kinase inh: inhibitors of human PKD1 kinase, biochemical, fluorescence polarization. inhibition, % (no concentration beside the values). 200,000 tested, 0.056% active. PKD1 kinase fluorescence polarization assay
# ABCG2 block: ABCG2 efflux pump inhibitors, primary screen, multiplex with ABCB1, IgMXP3 cells, flow cytometry | Broad substrate specificity ATP-binding cassette transporter ABCG2 (Homo sapiens), Q9UNQ0 | JC-1 efflux | inhibition, % at 6.6 µM | 190,000 tested, 0.1% active;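 active means inhibition above 80%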;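 further: 0% = DMSO and 100% = nicardipine control wells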
#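 Test system: IgMXP3 cells (ABCG2) mixed with DDAO far-red-labelled CCRF-Adr cells (ABCB1). Reagent: JC-1 transporter substrate. Compound dosing: single test compound dose, 6.6 µM final. Times: 10 min compound exposure, 25 °C. Detection: flow cytometry of retained JC-1 fluorescence. Read-out basis: efflux inhibition in percent versus controls. Controls: nicardipine and DMSO wells.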
# Numbers without * were called inactive; x = not tested or not shown; + = active, no number. Unless noted, no stated cut-off is given here; in the data, active means inhibition above about 50%; inactive means the rest.
SMILES,Avidin fluor,GSH bead fluor,L major viab,ABCB1 inh,PKD1 kinase inh,ABCG2 block
Cn1cccc1C(=O)Nc1nc(-c2ccccn2)cs1,12,28,100*,-5,-2,-6
COC(=O)Nc1ccc(S(=O)(=O)N2CCCC(C(=O)O)C2)cc1 (stereo not given),9,10,-5,0,3,5
CCOC(=O)C1=C(C)N(C)C(C)=C(C(=O)OCC)C1c1cccnc1,9,28,95*,1,6,3
COc1ccc(S(=O)(=O)Nc2ccccc2C(=O)NCc2ccco2)cc1,25,10,-5,0,3,0
CCc1nc(N2CCN(C(C)=O)CC2)c(C#N)c2c1COC(C)(C)C2,6,x,x,x,x,x
O=S(=O)(Nc1nc2ccccc2[nH]1)c1ccc(Cl)cc1,13,25,57*,0,4,-2
CN1c2ccccc2C(C)(C)C12C=Nc1c(cc(N3CCOCC3)c3ccccc13)O2 (stereo not given),16,37,41,2,9,14
CN1CCN(C2=C(Cl)C(=O)N(CCc3ccccc3)C2=O)CC1,35,47,93*,1,-11,9
OCC1(Cc2ccccc2Cl)CCN(C/C=C/c2ccccc2)CC1,10,9,88*,0,-1,0
CN(C(=O)CSc1cc(C(=O)c2nccn2C)c2ccccc2n1)c1ccccc1,7,x,x,x,x,x
Cc1ccc2[nH]c(=O)c(CN(CCCN(C)C)C(=O)Nc3ccc(Cl)cc3)cc2c1,7,15,90*,0,-7,1
COc1ccc(/C=C/C(=O)NCCc2ccc(S(N)(=O)=O)cc2)cc1,15,10,62*,0,5,2
O=C1C=C(Nc2ccc(Cl)cc2)CC(c2ccc(Cl)cc2)C1 (stereo not given),24,10,56*,1,-5,9
COc1ccc(-c2nc(-c3cccs3)c(-c3cccs3)[nH]2)cc1OC,8,29,100*,1,-2,2
COc1ccc(C(c2nnnn2C2CCCCC2)N2CCN(c3ccc(OC)cc3)CC2)cc1 (stereo not given),10,37,89*,1,3,1
Cc1cc(-c2nnc3n2N=C(c2ccccc2)CS3)n[nH]1,7,x,x,x,x,x
O=C(NNc1ccccc1)/C(=C\c1cccnc1)NC(=O)c1ccccc1,6,x,x,x,x,x
CCOc1cc(CNCCO)cc(Br)c1OCc1ccc(Cl)cc1,15,21,101*,0,5,2
CC1(C)C(N(O)C(=O)Nc2ccc(Cl)cc2)N(c2ccc(Cl)cc2)C(=O)N1CC(=O)NN (stereo not given),15,11,100*,0,-5,1
O=C(NCCCN1CCCC1)c1ccc(CSCc2cccc(Cl)c2)o1,7,35,99*,-3,-3,-4
CCn1c(SC)nnc1-c1ccc(S(=O)(=O)N2CCCCC2)cc1,x,x,-5,x,5,x
Cc1ccc(NS(=O)(=O)c2ccc(Cl)c(NC(=S)NC(=O)C3CCCCC3)c2)cc1Cl,1,8,25,-1,-3,-10
Cc1ccc(C(=O)OCCn2cc(C#N)c(=O)[nH]c2=O)cc1,11,11,2,0,-2,11
CCCCNC(=O)COC(=O)CNC(=O)c1cc(Cl)cc([N+](=O)[O-])c1,10,15,-8,0,-5,1
CCOC(=O)c1sc2ccccc2c1NC(=O)c1coc2ccccc2c1=O,17,16,58*,3,-3,18
SMILES,Avidin fluor,GSH bead fluor,L major viab,ABCB1 inh,PKD1 kinase inh,ABCG2 block
Cc1ccc(C(C)C)c(OCCCNCc2cccnc2)c1,9,19,87*,1,0,2
O=C(c1cnsn1)N1CCN(c2ccccc2)CC1,163*,23,-1,1,-8,7
O=C(O)CNc1ccc(S(=O)(=O)C(F)(F)F)cc1[N+](=O)[O-],6,x,x,x,x,x
CCOC(=O)c1cc(C(=O)OCC)c2ccccn2c1=O,13,30,0,1,4,40
O=C(Nc1ccc(Oc2ccc3ccccc3c2)cc1)c1ccco1,11,x,17,1,-2,6
COc1ccc(C2CC(c3ccccc3)=NN2C(=O)COC(=O)C2(C)CC2(Cl)Cl)cc1 (stereo not given),10,8,60*,1,3,7
CCC(NC(=O)c1ccc([N+](=O)[O-])cc1[N+](=O)[O-])c1ccccc1 (stereo not given),12,36,92*,2,-4,26
CCOC(=O)CCCNC(=O)CCCNC(=O)C(c1ccccc1)c1ccccc1,23,18,-3,1,11,6
CCCCn1c(=O)c(CCC(=O)OCC(=O)NCc2ccc(OC)c(OC)c2)nc2ccccc21,24,11,-7,1,-6,3
Cc1ccccc1NC(=O)N1CCCC(c2nc(-c3ccc(C(C)C)cc3)no2)C1 (stereo not given),12,13,85*,1,-10,4
CCN(CC)c1ccc2cc(-c3nc(-c4ccc(OC)cc4)cs3)c(=O)oc2c1,636*,445*,47,+,-38,+
COc1ccc(OC)c(S(=O)(=O)N2CCC(C(=O)Nc3cccc(C(F)(F)F)c3)CC2)c1,6,41,91*,0,-6,4
CCNC(=S)NC1CC2CCC(C1)N2Cc1ccccc1 (stereo not given),20,10,27,1,-10,6
COc1ccc(N=Nc2nc(-c3ccccc3)c(-c3ccccc3)[nH]2)cc1,16,10,87*,1,4,4
COc1ccc(NC(=O)Cn2cnc3sc(C)c(S(=O)(=O)N4CCOCC4)c3c2=O)c(OC)c1,7,14,-1,0,-6,0
O=C(NCc1cccc(C(F)(F)F)c1)c1cccc(S(=O)(=O)NCc2ccccc2)c1,3,7,10,0,-9,0
Cc1nc(-c2ccc(Cl)cc2)sc1C1(C)CC(c2cccc(F)c2)=NO1 (stereo not given),11,x,x,x,x,x
CCN(CC)CC(C)OC(=O)c1ccccc1Cl (stereo not given),11,14,-3,0,-5,-1
O=C(COC(=O)CN1C(=O)C2CCCCC2C1=O)Nc1ccc(S(=O)(=O)N2CCOCC2)cc1 (stereo not given),10,5,57*,0,4,-6

# Screens (PubChem)
